From PubChem
Sampled rows, rich in hits. Any-hit rate of the full collection: about 2.6%.
BB579 growth dn: chemicals that inhibit yeast BB579 growth in restrictive medium (lifespan-shortening candidates); inhibition, % at 10 µM; AID 804; S. cerevisiae BB579 growth, OD615, 48 h; hit rate 0.51% among 140,000;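 active means inhibition above a set limit, 3 SD over the mean compound inhibition, cut at about 44% in these data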
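Detection: OD615 turbidity measurement; Material: Saccharomyces cerevisiae DeaD strain BB579, replicative lifespan model yeast; Timing: 48 h exposure, 30 °C; Doses: single 10 µM dose; Medium: CSMM-D restrictive synthetic medium containing dextrose (glucose); Controls: amphotericin B at 10 µg/mL as positive control.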
Yeast lifespan up: extends the lifespan of yeast. S. cerevisiae growth with nicotinamide, OD615; deaD strain in restrictive glucose medium. inhibition of the nicotinamide effect, % at 10 µM. hit rate 0.68% among 130,000. AID 775;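 active means inhibition above a set limit, placed 3 SD over the median of all compounds, cut at about 26% in these data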;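 further: 0% = nicotinamide-treated wells and 100% = cells grown without nicotinamide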
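Assay system: engineered S. cerevisiae DeaD replicative-lifespan strain, galactose-grown log-phase cells; Buffer or medium: CSMM-D glucose medium, restrictive; Probe or stimulus: nicotinamide 1.5 mM; Compound: single dose 10 µM compound, 0.25% DMSO; Schedule: 4 h preincubation then 48 h treatment at 30 °C; Technique: OD615 measurement.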
RAM inhibit: inhibitors of the yeast RAM network; S. cerevisiae dse1pr::URA3 reporter, 5-FOA growth OD615, 2 d; analog-sensitive cbk1-as2 kinase mutant strain; inhibition, % at 50 µM; hit rate 1.8% among 190,000; AID 868;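 active means inhibition above a set limit, 3 SD over mean compound inhibition, cut at about 8.4% in these data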;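 further: 0% = DMSO-only wells with no growth and 100% = 10 µM 1-NA-PP1 full growth; inhibition rescues growth on 5-FOA so higher OD means more RAM inhibition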
* hit, by the source's call; nt = not tested or not shown.

SMILES | BB579 growth dn | Yeast lifespan up | RAM inhibit
Cc1ccc2nc(/C(C#N)=C\c3ccc(N4CCOCC4)o3)[nH]c2c1 | -29 | nt | -1
CCCCC(CC)CNC(=O)C1CC=CCC1C(=O)O (stereo not drawn) | -23 | 10 | -1
Cc1onc(-c2ccccc2Cl)c1C(=O)N1CCOC12CCCCC2 | nt | nt | -1
Cc1ccc2nc(/C(C#N)=C\c3ccc([N+](=O)[O-])o3)[nH]c2c1 | 99* | -22 | -1
CC(C)(C)n1cc(S(=O)(=O)c2ccccc2)[nH]c1=O | nt | nt | -1
CSc1ccccc1NC(=O)CO/N=C(\C)c1cc2ccccc2o1 | -9 | -7 | 9.2*
O=C(N[C@@H](Cc1c[nH]c2ccccc12)C(=O)O)c1ccc(Cl)cc1 | nt | nt | 8.9*
CN(C)S(=O)(=O)c1ccc(NC=O)cc1 | nt | nt | 0
CCC(C(=O)Nc1ccc(C(=O)N2CCCC2)cc1)c1ccccc1 (stereo not drawn) | nt | nt | 0
Cc1ccccc1-c1ncc(CN2CCC(CO)(CCCc3ccccc3)CC2)cn1 | nt | nt | 1
CCc1nnc(NC(=O)CSc2nnc(-c3ccccc3O)n2-c2ccc(C)cc2C)s1 | -47 | 2 | 8.5*
COCC(=O)N(CCc1ccc(OC)c(OC)c1)Cc1cc2cc(C)ccc2nc1Cl | nt | nt | 1
COc1ccc(C(CCc2ccc(C)o2)NC(=O)Nc2ccc(OC)cc2OC)cc1 (stereo not drawn) | -7 | -12 | 10*
Cc1nc2sc3c(c2c(=O)o1)CCC3 | -38 | -9 | 0
O=C1c2ccccc2C(=O)N1CC(O)CNc1ccc(Br)cc1 (stereo not drawn) | 7 | 0 | 4
CCCOC(=O)CSc1nc(N)c(C#N)c(-c2ccco2)c1C#N | -52 | nt | 9.3*
CC(=O)NC(c1cccs1)c1cc([N+](=O)[O-])c2cccnc2c1O (stereo not drawn) | 80* | -4 | 0
CCOC(=O)CSc1nc2sc(C)c(C)c2c(=O)[nH]1 | -16 | -26 | 1
O=C(Nn1cnc2ccccc2c1=O)c1ccc([N+](=O)[O-])cc1 | nt | nt | 2
CCOC(=O)CSc1nnc(COc2cccc(C)c2)o1 | nt | nt | 1
CN1C(=O)C(Cl)(Cl)C(=O)c2ccccc21 | -47 | 47* | 1
Cc1ccc(Nc2cc(-n3cccn3)ncn2)c(C)c1 | -7 | -7 | 1
CC(C)Cn1c(-c2csc3c2CCCC3)n[nH]c1=S | -9 | -1 | 1
O=C(O)CC(NC(=O)c1ccncc1)c1ccccc1 (stereo not drawn) | nt | nt | 1
Cc1ccc(OCC(=O)Nc2cnn(CCCC(=O)O)c2)c([N+](=O)[O-])c1 | nt | nt | 3
SMILES | BB579 growth dn | Yeast lifespan up | RAM inhibit
CCOC(=O)c1oc2ccccc2c1CSc1nnnn1-c1ccc(C)cc1 | -24 | 4 | 10*
COc1ccc(NS(=O)(=O)c2cc(NC(=O)c3ccc(F)cc3)ccc2OC)cc1 | -24 | 9 | 7
O=C(Nc1ccc(Oc2cccc3ccccc23)cc1)c1ccco1 | -27 | -20 | 9.2*
Cc1cc(/C=C2\Sc3ccccc3N2C)cc(C)[n+]1CC1CCCO1 (stereo not drawn) | nt | nt | -1
COc1cccc(CN(CC(=O)NC2CCCC2)C(=O)Cn2nnc(-c3cccs3)n2)c1 | -34 | -10 | 1
CC(=O)N1N=C(c2ccc(C)o2)CC1c1cccc(F)c1 (stereo not drawn) | nt | nt | 2
Cc1cc(C(=O)C[N+]2(C)CCOCC2)c(C)n1-c1ccc(Br)cc1 | nt | nt | 2
COc1cc2c(cc1OC)C(COc1ccc3c(C)cc(=O)oc3c1)N(C(=O)c1ccco1)CC2 (stereo not drawn) | -45 | -2 | 6
CNc1ccccc1C(=O)OCC(=O)c1ccccc1 | -22 | -8 | 1
CC(=O)[C@H]1[C@@H]2C(=O)N(c3cccc(Cl)c3)C(=O)[C@@H]2[C@H]2c3ccccc3C=CN21 | -48 | -9 | 2
C/C(=N\Nc1nc2ccccc2[nH]1)c1ccc(N2CCOCC2)cc1 | nt | nt | 0
O=[N+]([O-])c1ccc(N/N=C2/CCCCC2c2ccccn2)cc1 (stereo not drawn) | 98* | -10 | -1
Cc1ccc(N2C(=O)CC(Sc3ccccc3C(=O)O)C2=O)cc1C (stereo not drawn) | nt | nt | -1
Fc1ccc(C(CNC(=S)NC2CCCCC2)N2CCOCC2)cc1 (stereo not drawn) | nt | nt | 1
CCN(CC)S(=O)(=O)c1cc(NC(=O)COC(=O)c2sc3ccccc3c2Cl)ccc1C | -6 | -2 | 4
NC(=S)NN=C(Cc1ccccc1)Cc1ccccc1 | nt | nt | 0
Cc1ccc(OC(C)C(=O)N/N=C/c2ccccn2)cc1 (stereo not drawn) | nt | nt | -1
O=C(CSc1oc(-c2ccc(F)cc2)nc1S(=O)(=O)c1ccc(F)cc1)NCC1CCCO1 (stereo not drawn) | -34 | -5 | 0
COc1ccc(CN=C2NC(=O)CC(C(=O)Nc3ccc(Cl)cc3)S2)cc1 (stereo not drawn) | -3 | -4 | 9.2*
CCc1ccc(NC(=O)CO/N=C(\C)c2cc3ccccc3o2)cc1 | -13 | -4 | 8.4*
COC(=O)[C@H](C)NC(=O)Nc1ccc(OC)cc1OC | -64 | -8 | -1
